# Calls of active or inactive are those of the source. The rule behind the calls is not given here.
# Columns and labels:
# [1] = Inhibition of Hsp70 in human SKBR3 cells assessed as RAF1 protein degradation by Western blotting analysis; assay type: cell-based; settings: SK-BR-3
# Procedure, shortened: (§1)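 SKBr3 cells at 60–70% confluence treated with compound or DMSO for the indicated times. Lysed in 50 mM Tris pH 7.4, 150 mM NaCl, 1% NP-40. 10–50 μg protein (BCA) resolved by SDS–PAGE and immunoblotted for HER2, Raf-1, or the PARP p85 fragment, with β-actin as loading control.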
# SK-BR-3 [2] = assay: Induction of apoptosis in human SKBR3 cells assessed as PARP cleavage by Western blotting analysis; assay type: functional, cell-based; procedure, shortened: as §1
# [3] = Inhibition of His-tagged Escherichia coli DNAK assessed as inhibition of DNAJ complex formation
# [4] = Inhibition of Hsp70 in human SKBR3 cells assessed as HER2 protein degradation by Western blotting analysis; assay type: cell-based; settings: SK-BR-3; procedure, shortened: as §1
# [5] = Growth inhibition of human SKBR3 cells after 72 hrs by Alamar Blue assay; assay type: functional, cell-based; settings: SK-BR-3, 72 h
# Procedure, shortened: (§2)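 Cells plated 8000/well (SKBr3, adherent) or 20000/well (Kasumi-1, suspension) and left 24 h at 37 °C. Compound added in triplicate for 72 h. Alamar Blue (50 μM) added; fluorescence (ex 530/em 580 nm) read 6 h later.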
# [6] = biological target: Heat shock protein HSP 90-beta (Homo sapiens, UniProt P08238); assay: Displacement of GM-cy3B from Hsp90 in human SKBR3 cells after 24 hrs by fluorescence polarization assay; design: species or system SK-BR-3
# Heat shock protein HSP 90-beta, sequence (P08238 whole entry): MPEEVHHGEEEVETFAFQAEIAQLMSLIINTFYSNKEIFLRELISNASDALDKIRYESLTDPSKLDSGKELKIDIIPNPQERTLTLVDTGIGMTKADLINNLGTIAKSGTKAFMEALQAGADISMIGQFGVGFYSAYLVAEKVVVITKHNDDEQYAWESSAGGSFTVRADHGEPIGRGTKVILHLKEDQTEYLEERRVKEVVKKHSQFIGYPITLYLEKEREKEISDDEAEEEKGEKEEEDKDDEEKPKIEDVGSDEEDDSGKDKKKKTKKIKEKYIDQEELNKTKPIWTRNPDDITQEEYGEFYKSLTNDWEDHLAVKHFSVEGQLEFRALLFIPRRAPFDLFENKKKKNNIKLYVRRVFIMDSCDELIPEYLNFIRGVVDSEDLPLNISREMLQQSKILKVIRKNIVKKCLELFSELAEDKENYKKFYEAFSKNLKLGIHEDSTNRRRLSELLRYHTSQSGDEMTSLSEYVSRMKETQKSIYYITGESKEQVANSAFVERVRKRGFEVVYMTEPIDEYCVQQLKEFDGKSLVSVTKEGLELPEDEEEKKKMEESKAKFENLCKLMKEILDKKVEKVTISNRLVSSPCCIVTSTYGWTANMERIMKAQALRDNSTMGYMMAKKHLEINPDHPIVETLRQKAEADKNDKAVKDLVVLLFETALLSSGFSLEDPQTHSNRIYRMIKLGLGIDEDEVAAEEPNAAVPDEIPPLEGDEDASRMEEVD
# Procedure, shortened: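 Final 6 nM GM-cy3B with 3 μg SKBr3 lysate protein; compound in triplicate; geldanamycin as positive control. Shaken 24 h at 4 °C, mP read. Concentration displacing 50% of bound tracer obtained by curve fitting.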
# Kasumi 1 = assay: Growth inhibition of human Kasumi-1 cells expressing p-gp/MDR1 after 72 hrs by Alamar Blue assay; assay type: functional, cell-based; settings: Kasumi 1, 72 h; procedure, shortened: as §2
# MOLM-13 = assay: Induction of apoptosis in human MOLM13 assessed as caspase 3/7 activation using Z-DEVD-R110 as substrate pretreated for 16 hrs followed by substrate addition by fluorescence-based assay; assay type: functional, cell-based
# Procedure, shortened: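 MOLM-13 cells (30000/well, RPMI) rested up to 24 h at 37 °C, 5% CO2. Treated 16 h with compound or DMSO, in triplicate. Then buffer added containing 10 mM HEPES pH 7.5, 2 mM EDTA, 0.1% CHAPS and 25 μM Z-DEVD-R110. Fluorescence read once stable; % increase in apoptotic cells calculated versus control.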
# SK-BR-3 [7] = assay: (§3) Inhibition of Hsp70 in human SKBR3 cells assessed as inhibition of HOP complex formation after 24 hrs by Western blotting analysis; assay type: cell-based
# Procedure, shortened: (§4)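 SKBr3 cells treated 24 h at the indicated concentrations, then lysed (20 mM Tris pH 7.4, 25 mM NaCl, 0.1% NP-40, protease inhibitors). 500 μg protein immunoprecipitated overnight at 4 °C with anti-Hsp70 BB70 (normal IgG as negative control) and protein G beads. Beads washed five times; co-precipitated HOP detected by Western blot.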
# [8] = as §3; assay type: cell-based; settings: SK-BR-3, 24 h; procedure, shortened: as §4
# SK-BR-3 [9] = assay: Binding affinity to Hsp70 in human SKBR3 cells after 1 hr by […] in presence of N-(6-Amino-2-((4,6-dimethoxy-2-(4-methylpiperazin-1-yl)-pyrimidin-5-yl)thio)pyrimidin-4-yl)acrylamide; assay type: cell-based
# Procedure, shortened: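 Cells pretreated 2 h with increasing concentrations of soluble competitor, then lysed (20 mM Tris pH 7.4, 25 mM NaCl, 0.1% NP-40). Extract (500 μg protein) incubated overnight with beads carrying biotinylated ligand (50 μM, loaded 1 h at 4 °C). Beads washed in high-salt buffer (1 M NaCl), run on SDS–PAGE, and silver stained.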
IC50 [1] [µM],IC50 (SK-BR-3 [2]) [µM],IC50 [3] [µM],IC50 [4] [µM],IC50 [6] [µM],IC50 (MOLM-13) [µM],IC50 [8] [µM],Compound,IC50 [5] [µM],IC50 (Kasumi 1) [µM],inhibition (SK-BR-3 [7]),Activity (SK-BR-3 [9])
> 100,> 100,14.5,> 100,–,–,–,O=c1c(O)c(-c2cc(O)c(O)c(O)c2)oc2cc(O)cc(O)c12 [MYRICETIN],–,–,–,–
2.5,1.5,–,1,> 500,4,1.73,C=CC(=O)Nc1cc(N)nc(Sc2c(OCC)nc(N3CCN(C)CC3)nc2OCC)n1,1.1,0.89,Dose-dependent effect,–
–,–,–,–,–,15.4,–,C=CC(=O)Nc1ccnc(Sc2c(C)nc(N3CCOCC3)nc2C)n1,–,14.4,–,–
–,10,–,2.5,> 500,14.3,–,C=CC(=O)Nc1cc(N)nc(Sc2c(OC)nc(N3CCN(CCOCCOCCOCCO)CC3)nc2OC)n1,7.5,3.8,–,–
50,40,–,30,> 500,45,–,C=C(C)C(=O)Nc1ccnc(Sc2c(C)nc(N3CCN(C)CC3)nc2C)n1,16.7,35,–,–
3.1,10,–,2,> 500,4,–,C=CC(=O)Nc1cc(N)nc(Sc2c(OCC)nc(N3CCCCC3)nc2OCC)n1,7,4.5,–,–
60,100,–,75,> 500,100,–,C=CC(=O)Nc1cc(N)nc(Sc2c(OC)nc(N3CCN(C)CC3)nc2OCCOCCOCCOCCO)n1,50,76.5,–,–
5,7.5,–,7.5,> 500,4,–,C=CC(=O)Nc1ccnc(Sc2c(OC)nc(N3CCN(C)CC3)nc2OC)n1,1.2,1.25,–,–
–,–,–,–,–,60,–,C=C(C)C(=O)Nc1cccc(Sc2c(OC)nc(N3CCN(C)CC3)nc2OC)c1,–,–,–,–
5,5,–,4,> 500,6,–,C=CC(=O)Nc1ccnc(Sc2c(C)nc(N3CCN(C)CC3)nc2C)n1,1.8,–,–,–
–,–,–,–,–,12.1,–,C=CC(=O)Nc1cc(N)nc(Sc2c(OC)nc(N3CCOCC3)nc2OC)n1,–,–,–,–
–,–,–,–,–,10.5,–,C=CC(=O)Nc1cc(N)nc(Sc2c(OCC)nc(N3CCOCC3)nc2OCC)n1,–,2.2,–,–
–,–,–,–,–,–,–,C=CC(=O)Nc1cc(N)nc(Sc2c(OC)nc(N3CCN(CCOCCOCCOCCOC(=O)CCCC[C@@H]4SC[C@@H]5NC(=O)N[C@@H]54)CC3)nc2OC)n1,–,–,–,Active
17,25,–,20,> 500,> 100,–,C=CC(=O)Nc1ccnc(Sc2c(OC)nc(N3CCCC3)nc2OC)n1,5,46.1,–,–
7.5,5,–,2.5,> 250,16.2,–,C=CC(=O)Nc1cc(N)nc(Sc2c(OC)nc(N3CCCCC3)nc2OC)n1,9,17.1,–,–
–,–,–,–,–,12.4,–,C=CC(=O)Nc1ccnc(Sc2c(OC)nc(N3CCCCC3)nc2OC)n1,–,3.15,–,–
–,–,–,–,–,> 100,–,C=CC(=O)Nc1ccnc(Sc2c(OC)nc(N3CC[N+](C)([O-])CC3)nc2OC)n1,–,> 100,–,–
–,–,–,–,–,7.5,–,C=CC(=O)Nc1ccnc(Sc2c(OC)nc(OC)nc2OC)n1,–,–,–,–
–,–,–,–,–,–,–,C=CC(=O)Nc1cccc(Sc2c(OC)nc(N3CCN(C)CC3)nc2OC)c1,–,7.8,–,–
–,–,–,–,–,32,–,C/C=C/C(=O)Nc1ccnc(Sc2c(C)nc(N3CCN(C)CC3)nc2C)n1,–,20,–,–
–,–,–,–,–,7.2,–,C=CC(=O)Nc1ccnc(Sc2c(OC)nc(N3CCOCC3)nc2OC)n1,–,2,–,–
1.7,2,–,0.7,> 500,1.2,–,C=CC(=O)Nc1cc(N)nc(Sc2c(OC)nc(N3CCN(C)CC3)nc2OC)n1,0.8,0.9,–,–
20,10,–,15,> 500,27.5,–,C=CC(=O)Nc1cccc(Sc2c(OC)nc(N3CCOCC3)nc2OC)c1,16.5,46.5,–,–
3.5,7.5,–,5,> 500,4.5,–,C=CC(=O)Nc1cc(N)nc(Sc2c(OC)nc(N)nc2OC)n1,3.2,3.9,–,–

Compound,IC50 [1] [µM],IC50 (SK-BR-3 [2]) [µM],IC50 [3] [µM],IC50 [4] [µM],IC50 [6] [µM],IC50 (MOLM-13) [µM],IC50 [8] [µM],IC50 [5] [µM],IC50 (Kasumi 1) [µM],inhibition (SK-BR-3 [7]),Activity (SK-BR-3 [9])
C#CCCCn1c(Cc2cc(OC)c(OC)c(OC)c2Cl)nc2c(N)nc(F)nc21,2.5,–,–,2,–,–,–,2.9,–,–,–

# Source: ChEMBL document CHEMBL3124781, “Heat shock protein 70 inhibitors. 1. 2,5'-thiodipyrimidine and 5-(phenylthio)pyrimidine acrylamides as irreversible binders to an allosteric site on heat shock protein 70” (J Med Chem, 2014)
